m5-HT2A agonist: activates the mouse 5-HT2A serotonin receptor; AID 624169; CHO-K1 mHTR2A beta-arrestin complementation, luminescence; percent of 30 µM serotonin response; P35363; activation, % at 7.6 µM; 0.66% of 360,000 active;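 active = activation above a run cutoff, the mean activation of all tested compounds plus 3 SD, cut at about 14% in these data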;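 also: 0% = plate median of compound wells and 100% = 30 µM serotonin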
APJ agonist: APJ receptor agonism | P35414 | activation, % at 20 µM | CHO-K1 APJ PathHunter beta-arrestin, luminescence; 0% DMSO wells, 100% apelin | 0.11% of 330,000 active | AID 2520;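 active = activation more than six SD over the plate average, tested at 20 µM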;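 also: 0% = DMSO alone and 100% = apelin-13 at 10 nM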
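Material: CHO-K1 APJ beta-arrestin complementation cell line; Input: cell density 1000 per well; Incubation: compound stimulation 90 min at 25 °C, detection 60 min; Signal: luminescence from split beta-galactosidase complementation, Galacton Star/Emerald II substrate; Controls: DMSO-only wells as negative, 10 nM Apelin-13 as positive control.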
EBI2 antag: antagonists of human EBI2 receptor | P32249 | EBI2 beta-arrestin recruitment, luminescence, 7a,25-OHC stimulated | 0.81% of 360,000 active | inhibition, % at 5 µM; in the data active = inhibition above about 38%;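 also: enzyme fragment complementation signal reports receptor beta-arrestin coupling in cells; 0% = agonist plus DMSO wells and 100% = wells without agonist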
CXCR6 block: CXCR6 (human) receptor inhibition. CHO-K1 PathHunter CXCR6 beta-arrestin, luminescence. inhibition, % at 20 µM. 0.36% of 360,000 active. AID 602244; in the data active = inhibition above about 34%, passing the limit was not always enough;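 also: antagonist mode with CXCL16 agonist at 10 nM final; 0% = 10 nM CXCL16 with DMSO and 100% = unstimulated wells without agonist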
Target sequence (O00574 whole entry, looked up): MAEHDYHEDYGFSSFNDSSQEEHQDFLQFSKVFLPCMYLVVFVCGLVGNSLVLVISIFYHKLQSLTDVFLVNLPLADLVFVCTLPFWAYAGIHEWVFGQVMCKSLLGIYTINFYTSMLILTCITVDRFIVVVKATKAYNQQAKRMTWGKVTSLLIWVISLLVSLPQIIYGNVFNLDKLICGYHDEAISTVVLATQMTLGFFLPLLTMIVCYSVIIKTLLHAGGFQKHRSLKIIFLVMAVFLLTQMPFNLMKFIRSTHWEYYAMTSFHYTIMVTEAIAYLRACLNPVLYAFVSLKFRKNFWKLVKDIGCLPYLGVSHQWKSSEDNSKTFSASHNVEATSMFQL
CCR6 antag: antagonists of human CCR6 receptor. inhibition, % at 20 µM. 0.49% of 340,000 active. AID 493098. CHO-K1 CCR6 PathHunter beta-arrestin, luminescence, CCL20-stimulated. P51684;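 active = compounds whose inhibition of the agonist-driven luminescence signal at 20 µM reaches about 50%, limit read from the data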;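 also: cells stimulated with CCL20 at 14 nM final; plate controls were DMSO with CCL20 for no effect and DMSO without agonist for full effect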
APJ antag: APJ receptor antagonism; P35414; CHO-K1 APJ beta-arrestin complementation, luminescence; inhibition, % at 20 µM; 0.32% of 330,000 active; AID 2521;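 active = inhibition above about 40% at 20 µM, limit read from the data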;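 also: cells challenged with 10 nM apelin-13 agonist together with compound; plate controls were apelin-13 plus DMSO wells for no effect and DMSO wells lacking apelin-13 for full effect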
APJ ag conf: APJ receptor agonism confirmation | shares compounds with APJ agonist | 10% of 310 active | activation, % at 20 µM | CHO-K1 APJ PathHunter beta-arrestin, luminescence;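 active = activation above 40%, taking the highest of four retests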;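 also: plate controls were DMSO wells for no effect and apelin-13 at 10 nM for full effect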
Active calls of the source: *; · = not tested or not shown. Compounds with a hit are over-represented: about 2.2% of the library has one in this group of screens.

SMILES	m5-HT2A agonist	APJ agonist	EBI2 antag	CXCR6 block	CCR6 antag	APJ antag	others
COc1cc(CCN)ccc1O	5	-4	-1	-3	6	6
O=C1NCN(c2ccccc2)C12CCN(C(c1cccc3ccccc13)c1nnnn1C1CCCC1)CC2 (stereo not drawn)	8	·	-25	-1	·	·
CN1C(=O)C(=Cc2ccc(N3CCOCC3)o2)C(=O)N(C)C1=S	1	-5	2	3	57*	42*
CCC(c1nnnn1-c1ccc(OC)cc1)N1CCC2(CC1)C(=O)NCN2c1ccccc1 (stereo not drawn)	-8	·	14	11	·	·
O=C(/C=C/c1ccc2c(c1)OCO2)c1c(O)n(CCC2=CCCCC2)c(=O)[nH]c1=O	3	·	6	-1	1	·
CC1(C(=O)O)CC12c1ccccc1-c1ccccc12 (stereo not drawn)	0	·	-7	-15	2	·
CC(C)C[C@H]1C(=O)N2CCC[C@H]2[C@]2(O)O[C@](NC(=O)[C@@H]3C=C4c5cccc6[nH]cc(c56)C[C@H]4N(C)C3)(C(C)C)C(=O)N12	49*	16	3	-9	2	-14
O=C1NC(=O)C(=Cc2ccc(-c3ccc(Cl)cc3)o2)C(=O)N1	-6	24	21	50*	71*	-2
O=c1[nH]c(O)c(/C=C2/C=CC(c3cc(Cl)ccc3Cl)=N2)c(=O)[nH]1	0	19*	-4	-6	-6	-58	APJ ag conf=30
FC(F)(F)c1ccc(CNCCc2c[nH]c3ccccc23)cc1	2	0	4	-27	2	17
C[C@@]12CC[C@@H](c3cc4c(cc3C1)OCO4)N2c1ccccc1	4	·	15	·	·	·
COc1ccc(C(c2nnnn2C2CCCC2)N2CCC3(CC2)C(=O)NCN3c2ccccc2)cc1 (stereo not drawn)	0	·	-2	-2	·	·
CCCSc1nc(O)c(CC)c(=O)n1C(C)CC (stereo not drawn)	3	60*	-15	-3	-7	13	APJ ag conf=62*
CC1(C)C[C@H]2C=C(C=O)[C@]3(C=O)C[C@]3(C)[C@H]2C1	-2	31*	4	-3	30	-26	APJ ag conf=33
C[C@]12CCC3C(CC[C@@H]4[C@H]5O[C@H]5CC[C@]34C)C1CC[C@@H]2O (stereo partly drawn)	9	·	7	4	7	·
CC(C)(C)n1nnnc1C(CCc1ccccc1)N1CCC2(CC1)C(=O)NCN2c1ccccc1 (stereo not drawn)	-4	·	-4	6	·	·
NC(Cc1ccc(Cl)cc1)c1csc(Nc2ncccn2)n1 (stereo not drawn)	5	·	2	-5	·	·
Cc1sc(-n2c(C)cc(C=C3C(=O)NC(=O)NC3=O)c2C)c(C#N)c1C	·	11*	·	·	1	9	APJ ag conf=21
O=C(N/N=C/c1c(O)n(-c2ccccc2)c(=S)[nH]c1=O)c1ccccc1	2	-4	4	9	12	1
CC(C)(OOC1(c2ccccc2)NC(=O)c2ccccc21)c1ccccc1 (stereo not drawn)	1	·	1	8	·	·
Cc1nc2ccccn2c1P(=S)(c1ccccc1)c1ccccc1	2	·	3	11	·	·
N#Cc1c(/N=C/c2c(O)n(Cc3ccco3)c(=O)[nH]c2=O)sc2c1CCCC2	19*	2	-17	2	18	13
O=C(N/N=C\C1C(=O)NC(=S)N(c2ccccc2)C1=O)c1ccc(O)cc1 (stereo not drawn)	-5	-6	-10	4	62*	-9
CCN(CCCl)c1cc(CN(C)C)cc(NC(=O)c2ccc(C(=O)Nc3cc(CN(C)C)cc(N(CC)CCCl)c3)cc2)c1	-6	·	-2	-7	12	·
O=C1NC(=O)N(CCc2ccc(F)cc2)C(=O)/C1=C\C=C\c1ccccc1	5	·	48*	-7	-24	·
C=C(C=O)C[C@@H]1C[C@H](O)C2OC3C[C@]4(C)OC5/C=C\CC6OC7C(CC=CCC6OC5CCCC4OC3CC2O1)OC1CC2OC3CC(=O)OC3C[C@@H](C)C[C@@]2(C)OC1C[C@@H]7C (stereo partly drawn)	·	21*	·	·	47	-12	APJ ag conf=19
